pEC50, pKi: −log10 of the molar value.
Tests used:
[1] = species on record: Homo sapiens; assay: Selectivity index, ratio of Ki for human cloned adenosine receptor A1 expressed in CHO-K1 cell membrane to Ki for human cloned adenosine receptor A2A expressed in HEK293 cell membrane incubated for 60 mins by microbeta counting method; type: cell-based
How it was run: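 Ratio Ki(A1)/Ki(A2A). […] Both assays incubated 60 min at 27°C and read by filtration scintillation counting. Ki values from Cheng–Prusoff conversion.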

[2] = biological target: T1, Adenosine receptor A1 (Homo sapiens, UniProt P30542); assay: Displacement of [3H]DPCPX from human cloned adenosine receptor A1 expressed in CHO-K1 cell membranes incubated for 60 mins by microbeta counting method
T1 sequence (P30542 whole entry): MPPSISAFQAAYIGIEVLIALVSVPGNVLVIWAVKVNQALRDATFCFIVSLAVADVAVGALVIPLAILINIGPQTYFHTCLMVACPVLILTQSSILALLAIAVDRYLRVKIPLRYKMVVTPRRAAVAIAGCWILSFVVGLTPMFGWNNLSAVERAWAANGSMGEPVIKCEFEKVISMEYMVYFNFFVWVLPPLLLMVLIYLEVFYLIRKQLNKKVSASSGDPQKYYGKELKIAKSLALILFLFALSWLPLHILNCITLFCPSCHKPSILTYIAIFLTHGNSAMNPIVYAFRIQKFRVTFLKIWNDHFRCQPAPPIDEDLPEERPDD
How it was run: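 Radioligand [3H]DPCPX at 5 nM. Compounds tested as 10-point three-fold dilution series. Incubation 60 min at 27°C. Read-out by GF/B filtration and scintillation counting. Ki obtained from IC50 by Cheng–Prusoff (Kd 2.28 nM). Mean ± SEM of duplicates.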

[3] = biological target: T2, Adenosine receptor A2a (Homo sapiens, UniProt P29274); assay: Displacement of [3H]CGS21680 from human cloned adenosine receptor A2A expressed in HEK-293 cell membrane at 1 uM incubated for 60 mins by microbeta counting method relative to control; type: cell membranes
T2 sequence (P29274 whole entry): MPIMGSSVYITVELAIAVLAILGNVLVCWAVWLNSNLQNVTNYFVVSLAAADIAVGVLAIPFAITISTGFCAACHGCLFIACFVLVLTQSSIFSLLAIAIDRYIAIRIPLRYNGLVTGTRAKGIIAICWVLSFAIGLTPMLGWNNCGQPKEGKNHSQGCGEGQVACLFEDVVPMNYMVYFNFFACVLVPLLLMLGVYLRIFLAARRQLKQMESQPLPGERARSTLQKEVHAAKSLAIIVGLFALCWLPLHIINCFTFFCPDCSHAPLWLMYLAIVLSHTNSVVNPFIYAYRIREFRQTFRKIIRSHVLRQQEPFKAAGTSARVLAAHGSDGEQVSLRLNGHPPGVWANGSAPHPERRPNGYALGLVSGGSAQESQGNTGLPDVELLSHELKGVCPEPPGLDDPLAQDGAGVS
How it was run: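 Human A2A HEK-293 membranes in Tris-HCl pH 7.4/MgCl2/EDTA buffer with adenosine deaminase. […] Single compound concentration of 1 μM. Incubation 60 min at 27°C. Filtration then scintillation counting. Result is percent displacement of specific binding.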

[4] = biological target: T2, Adenosine receptor A2a; assay: Displacement of [3H]CGS21680 from human cloned adenosine receptor A2A expressed in HEK-293 cell membrane incubated for 60 mins by microbeta counting method; type: cell membranes
How it was run: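 Compounds tested as 10-point three-fold dilution series. Incubation 60 min at 27°C. Bound ligand separated by GF/B filtration, scintillation counted. Mean ± SEM of duplicates.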

[5] = biological target: T3, Adenosine receptor A1 (Homo sapiens) (UniProt P30542); assay: Displacement of [3H]DPCPX from human cloned adenosine receptor A1 expressed in CHO-K1 cell membranes at 1 uM incubated for 60 mins by microbeta counting method relative to control
T3 sequence (whole entry): T1 sequence (P30542 whole entry)
How it was run: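 Human A1 CHO-K1 membranes in Tris-HCl pH 7.4/MgCl2/EDTA buffer with adenosine deaminase. Radioligand [3H]DPCPX at 5 nM. Single compound concentration of 1 μM. Incubation 60 min at 27°C. Filtration then scintillation counting. Result is percent displacement of specific binding.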

[6] = biological target: T2, Adenosine receptor A2a; assay: Agonist activity at human adenosine receptor A2A expressed in HEK293 cells assessed as cAMP accumulation incubated for 30 mins by Eu-cAMP tracer-based Envision plate reader analysis; type: functional, cell-based
How it was run: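 Intact HEK-293 cells stably expressing human A2A receptor, detached with Versene, resuspended at 300 cells/well in HBSS/HEPES/BSA buffer pH 7.4 with rolipram. Compounds given as 11-point three-fold DMSO dilution series.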

[7] = biological target: T1, Adenosine receptor A1; assay: Displacement of [3H]CPX from human adenosine receptor A1 expressed in CHO-K1 cell membranes incubated for 2 hrs by radioligand competitive binding analysis

Nc1nc(N/N=C/c2ccc(-c3ccccn3)cc2)nc2c1ncn2[C@@H]1O[C@H](CO)[C@@H](O)[C@H]1O
Ratio Ki [1]: 36
pKi [2]: 5.12

Nc1nc(N/N=C/c2ccc(N3CCOCC3)cc2)nc2c1ncn2[C@@H]1O[C@H](CO)[C@@H](O)[C@H]1O
Ratio Ki [1]: 0.003
pKi [2]: 8.60

Nc1nc(N/N=C/c2ccc(-c3ccc(Br)cc3)o2)nc2c1ncn2[C@@H]1O[C@H](CO)[C@@H](O)[C@H]1O
inhibition [3]: 27%
Ratio Ki [1]: < 0.001
pKi [4]: < 5.00
pKi [2]: 8.35

Nc1nc(N/N=C/c2cccc(OCc3ccccc3)c2)nc2c1ncn2[C@@H]1O[C@H](CO)[C@@H](O)[C@H]1O
Ratio Ki [1]: 0.075
pKi [2]: 7.89

Nc1nc(N/N=C/c2ccc(Br)cn2)nc2c1ncn2[C@@H]1O[C@H](CO)[C@@H](O)[C@H]1O
Ratio Ki [1]: 0.02
pKi [4]: 6.62
pKi [2]: 8.33

Nc1nc(N/N=C/c2ccc(OCc3ccccc3)c(OCc3ccccc3)c2)nc2c1ncn2[C@@H]1O[C@H](CO)[C@@H](O)[C@H]1O
Ratio Ki [1]: > 1000
pKi [2]: < 5.00
inhibition [5]: 0%

Nc1nc(N/N=C/c2ccc(N(c3ccccc3)c3ccccc3)cc2)nc2c1ncn2[C@@H]1O[C@H](CO)[C@@H](O)[C@H]1O
Ratio Ki [1]: > 1000
pKi [2]: < 5.00
inhibition [5]: 0%

Nc1nc(N/N=C/c2ccc(-c3ccccc3)cc2)nc2c1ncn2[C@@H]1O[C@H](CO)[C@@H](O)[C@H]1O
pKi [2]: 5.10

Nc1nc(N/N=C/c2cccnc2Cl)nc2c1ncn2[C@@H]1O[C@H](CO)[C@@H](O)[C@H]1O
Ratio Ki [1]: 0.53
pKi [4]: 8.06
pKi [2]: 8.34
pEC50 [6]: 8.34

N#Cc1ccccc1/C=N/Nc1nc(N)c2ncn([C@@H]3O[C@H](CO)[C@@H](O)[C@H]3O)c2n1
pKi [2]: 8.54

CCOc1cc(/C=N/Nc2nc(N)c3ncn([C@@H]4O[C@H](CO)[C@@H](O)[C@H]4O)c3n2)ccc1O
Ratio Ki [1]: 5
pKi [2]: 5.16

CNC(=O)c1cnn(-c2nc(N)c3ncn([C@@H]4O[C@H](CO)[C@@H](O)[C@H]4O)c3n2)c1 [REGADENOSON ANHYDROUS]
pKi [7]: < 4.78

N#Cc1ccc(/C=N/Nc2nc(N)c3ncn([C@@H]4O[C@H](CO)[C@@H](O)[C@H]4O)c3n2)cc1
Ratio Ki [1]: 0.5
pKi [4]: 8.07
pKi [2]: 8.39
pEC50 [6]: 7.82

Nc1nc(N/N=C/c2ccc(C(F)(F)F)cc2)nc2c1ncn2[C@@H]1O[C@H](CO)[C@@H](O)[C@H]1O
Ratio Ki [1]: 0.6
pKi [2]: 7.43

CCCCc1nc(/C=N/Nc2nc(N)c3ncn([C@@H]4O[C@H](CO)[C@@H](O)[C@H]4O)c3n2)c(Cl)[nH]1
Ratio Ki [1]: 0.67
pKi [4]: 7.74
pKi [2]: 7.92
pEC50 [6]: 8.96

Nc1nc(N/N=C/c2ccc3ncccc3c2)nc2c1ncn2[C@@H]1O[C@H](CO)[C@@H](O)[C@H]1O
Ratio Ki [1]: 1.5
pKi [4]: 8.19
pKi [2]: 8.01
pEC50 [6]: 8.26

CCCOc1ccc(/C=N/Nc2nc(N)c3ncn([C@@H]4O[C@H](CO)[C@@H](O)[C@H]4O)c3n2)cc1
Ratio Ki [1]: 66
pKi [4]: 6.65
pKi [2]: < 5.00
inhibition [5]: 7%

Nc1nc(N/N=C/c2ccc(N3CCCC3)cc2)nc2c1ncn2[C@@H]1O[C@H](CO)[C@@H](O)[C@H]1O
Ratio Ki [1]: 0.00077
pKi [4]: 5.18
pKi [2]: 8.29

COc1cc(/C=N/Nc2nc(N)c3ncn([C@@H]4O[C@H](CO)[C@@H](O)[C@H]4O)c3n2)ccc1OCc1ccccc1
Ratio Ki [1]: 91
pKi [2]: 5.04

COc1ccc(/C=N/Nc2nc(N)c3ncn([C@@H]4O[C@H](CO)[C@@H](O)[C@H]4O)c3n2)cn1
Ratio Ki [1]: 0.0018
pKi [4]: 5.84
pKi [2]: 8.59

CCCCC/C=C/C=C/C=N/Nc1nc(N)c2ncn([C@@H]3O[C@H](CO)[C@@H](O)[C@H]3O)c2n1
Ratio Ki [1]: 0.11
pKi [4]: 7.76
pKi [2]: 8.70
pEC50 [6]: 7.99

Nc1nc(N/N=C/c2cncs2)nc2c1ncn2[C@@H]1O[C@H](CO)[C@@H](O)[C@H]1O
Ratio Ki [1]: 0.31
pKi [4]: 7.15
pKi [2]: 7.66

Nc1nc(N/N=C/c2ccc(C(F)(F)F)cc2C(F)(F)F)nc2c1ncn2[C@@H]1O[C@H](CO)[C@@H](O)[C@H]1O
Ratio Ki [1]: > 1000
pKi [4]: 5.20
pKi [2]: < 5.00
inhibition [5]: 0%

Nc1nc(N/N=C/c2ccc(Cl)c(C(F)(F)F)c2)nc2c1ncn2[C@@H]1O[C@H](CO)[C@@H](O)[C@H]1O
Ratio Ki [1]: > 1000
pKi [2]: < 5.00
inhibition [5]: 11%

Nc1nc(N/N=C/c2ccc[nH]2)nc2c1ncn2[C@@H]1O[C@H](CO)[C@@H](O)[C@H]1O
Ratio Ki [1]: 0.96
pKi [4]: 8.08
pKi [2]: 8.10
pEC50 [6]: 8.07

CC(=O)Nc1ccc(/C=N/Nc2nc(N)c3ncn([C@@H]4O[C@H](CO)[C@@H](O)[C@H]4O)c3n2)cc1
Ratio Ki [1]: > 1000
pKi [2]: < 5.00
inhibition [5]: 0%

Nc1nc(N/N=C/C2CCCC2)nc2c1ncn2[C@@H]1O[C@H](CO)[C@@H](O)[C@H]1O
Ratio Ki [1]: 1.4
pKi [4]: 8.39
pKi [2]: 8.25
pEC50 [6]: 8.36

COc1cc(/C=N/Nc2nc(N)c3ncn([C@@H]4O[C@H](CO)[C@@H](O)[C@H]4O)c3n2)cc(OC)c1OC
Ratio Ki [1]: > 1000
pKi [4]: 5.26
pKi [2]: < 5.00
inhibition [5]: 0%

Nc1nc(N/N=C/c2ccc(-n3ccnc3)cc2)nc2c1ncn2[C@@H]1O[C@H](CO)[C@@H](O)[C@H]1O
Ratio Ki [1]: > 1000
pKi [2]: < 5.00
inhibition [5]: 0%

CSCC/C=N/Nc1nc(N)c2ncn([C@@H]3O[C@H](CO)[C@@H](O)[C@H]3O)c2n1
inhibition [3]: 8%
pKi [4]: < 5.00
pKi [2]: < 5.00
inhibition [5]: 0%

CC(/C=N/Nc1nc(N)c2ncn([C@@H]3O[C@H](CO)[C@@H](O)[C@H]3O)c2n1)Cc1ccc(C(C)C)cc1 (some centres not stated)
Ratio Ki [1]: 1430
pKi [4]: 8.20
pKi [2]: 5.02
pEC50 [6]: 8.86

Nc1nc(N/N=C/c2ccc(OCc3ccc(F)cc3)cc2)nc2c1ncn2[C@@H]1O[C@H](CO)[C@@H](O)[C@H]1O
Ratio Ki [1]: 12.5
pKi [2]: 7.15
pEC50 [6]: 8.39

CCN(CC)c1ccc(/C=N/Nc2nc(N)c3ncn([C@@H]4O[C@H](CO)[C@@H](O)[C@H]4O)c3n2)cc1
Ratio Ki [1]: > 1000
pKi [4]: 8.19
pKi [2]: < 5.00
pEC50 [6]: 7.75
inhibition [5]: 0%

From ChEMBL document CHEMBL4351010, “Design, synthesis and biological evaluation of 2-hydrazinyladenosine derivatives as A2A adenosine receptor ligands” (Eur J Med Chem, 2019)
